Screening results (PubChem BioAssay)
Shown are actives, neighbours in structure and some others; about 2.9% of the full set was active somewhere.
TRPC4 agonist – activators of mouse TRPC4 channel; Q9QUQ5; HEK293 TRPC4beta/mu-opioid, Fluo4 calcium fluorescence; stronger effect = higher value; B-score at 10 µM; 310,000 compounds, 0.49% hits; AID 2237;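 active = B-score above 5 SD of library B-scores, and initial fluorescence ratio not above library mean plus 5 SD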;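 also: positive B-score marks a calcium rise read as TRPC4 activation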
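Material: TRPC4beta and mu-opioid receptor HEK293 stable cells | Incubation: 45 min room-temperature Fluo4 loading, 110 s read | Detection: Kinetic Fluo4 calcium fluorescence | Measure: Integrated baseline-normalised fluorescence ratio, converted to per-well B score | Benchmarks: Low control buffer alone, high control maximal DAMGO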
TRPC4 inh – blocks the mouse TRPC4 cation channel. Q9QUQ5. HEK293 TRPC4beta/mu-opioid, DAMGO-evoked Fluo4 calcium flux; stronger effect = lower value. B-score at 10 µM. 300,000 compounds, 0.39% hits. AID 2247;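 active = B-score over 3 SD under the library average, no early fluorescence shift, positive overall ratio signal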
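material = TRPC4beta/mu-opioid receptor HEK293 cell line | probe or stimulus = sequential submaximal and maximal DAMGO stimulation | compound dosing = one concentration per compound | measured by = Fluo4 Ca2+ flux fluorescence | evaluation = integrated fluorescence ratio relative to baseline, converted to per-well B score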
TRPC6 act – mouse TRPC6 channel activation. AID 2550. B-score at 10 µM. HEK293-TRPC6 membrane potential dye fluorescence; stronger effect = higher value. 310,000 compounds, 0.13% hits. Q61143;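 active = B-score of the integrated fluorescence ratio above library mean plus 3 SD, and starting fluorescence ratio within library mean plus 5 SD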;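 also: higher score means more depolarization so channel activation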
Target sequence (Q61143 whole entry, looked up): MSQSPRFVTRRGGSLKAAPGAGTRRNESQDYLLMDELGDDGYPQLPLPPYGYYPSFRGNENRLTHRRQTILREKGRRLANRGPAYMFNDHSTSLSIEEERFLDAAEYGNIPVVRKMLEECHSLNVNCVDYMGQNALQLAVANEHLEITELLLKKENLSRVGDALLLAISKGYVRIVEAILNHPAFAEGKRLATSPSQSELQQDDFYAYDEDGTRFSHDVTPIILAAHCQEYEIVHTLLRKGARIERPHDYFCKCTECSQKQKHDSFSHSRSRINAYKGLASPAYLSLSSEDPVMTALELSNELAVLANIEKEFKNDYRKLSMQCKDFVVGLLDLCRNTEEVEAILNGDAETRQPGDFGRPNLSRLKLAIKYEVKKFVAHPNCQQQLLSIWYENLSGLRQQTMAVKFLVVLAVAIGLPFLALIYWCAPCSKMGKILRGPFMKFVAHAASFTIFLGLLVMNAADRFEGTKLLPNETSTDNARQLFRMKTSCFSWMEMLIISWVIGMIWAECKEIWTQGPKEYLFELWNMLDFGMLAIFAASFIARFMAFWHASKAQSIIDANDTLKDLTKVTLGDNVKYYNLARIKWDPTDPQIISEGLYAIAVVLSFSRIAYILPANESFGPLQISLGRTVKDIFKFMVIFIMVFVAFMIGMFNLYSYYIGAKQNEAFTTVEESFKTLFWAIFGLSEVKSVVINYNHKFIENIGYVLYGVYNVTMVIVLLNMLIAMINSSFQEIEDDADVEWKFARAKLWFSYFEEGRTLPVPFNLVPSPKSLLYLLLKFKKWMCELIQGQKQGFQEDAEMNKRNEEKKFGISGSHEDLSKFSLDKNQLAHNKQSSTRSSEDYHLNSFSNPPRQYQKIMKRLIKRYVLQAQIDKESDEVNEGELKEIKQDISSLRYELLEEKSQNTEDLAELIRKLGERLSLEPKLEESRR
TRPC6 inh – inhibitors of mouse TRPC6 channel; 310,000 compounds, 1.1% hits; B-score at 10 µM; AID 2553; HEK293-TRPC6, membrane potential dye, ACh-evoked depolarization; stronger effect = lower value;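 active = B-score under library mean minus 3 SD, initial fluorescence not abnormally high, positive integrated signal ratio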;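 also: B-score derived from integrated fluorescence ratio over the kinetic read; more negative B-score means stronger inhibition of depolarization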
Kir21 inh – inhibitors of mouse Kir2.1 inward-rectifier potassium channel. P35561. HEK293-Kir2.1, FluxOR thallium flux fluorescence; stronger effect = lower value. B-score at 10 µM. 310,000 compounds, 0.85% hits. AID 1672;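 active = fluorescence ratio B-score at or below minus 3 SD of library scores, with starting-brightness B-score within 2 SD, cut at about -4.2 in these data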;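 also: channel flux triggered by added potassium and thallium sulfate stimulus; B-score of peak minus minimum fluorescence over baseline after thallium stimulus; more negative B-score means stronger Kir2.1 block with less thallium influx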
TRPC4 potent – allosteric potentiators of mouse TRPC4 channel; Q9QUQ5; HEK293 TRPC4beta/mu-opioid, DAMGO EC20, Fluo-4 Ca2+ flux; stronger effect = higher value; B-score at 10 µM; 310,000 compounds, 0.42% hits;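 active = B-score of calcium response area above 5 SD of library B-scores, with initial fluorescence ratio within 5 SD of library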;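 also: B-score of integrated fluorescence ratio over time as area under calcium response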
TRPC4 sel inh 2 – mouse TRPC4 off-target activity of TRPC6 inhibitors, second screen; inhibition, % at 10 µM; shares compounds with TRPC6 inh; AID 2776; 920 compounds, 42% hits; HEK293 TRPC4/MOR, membrane potential dye fluorescence; channel activated by saturating DAMGO dose;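 active = compounds whose fluorescence signal differed from control wells by over 3 SD, either direction, in both duplicate plates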
TRPC4 spec – mouse TRPC4 off-target activity of TRPC6 inhibitors | shares compounds with TRPC6 inh | HEK293 TRPC4/mu-opioid, membrane potential fluorescence | activity change, negative = inhibition, % at 10 µM | 920 compounds, 61% hits | AID 2777;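 active = rise or fall in signal beyond 3 SD of buffer-only wells in both replicate plates, either sign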;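 also: integrated kinetic ratio of fluorescence range over baseline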
HEK293 MPD ctr 2-1 – second check of TRPC6 inhibitor effects in parental HEK293 cells. signal change vs control, % at 10 µM. 920 compounds, 31% hits. shares compounds with TRPC6 inh. parental HEK293 membrane potential dye fluorescence; maximal acetylcholine challenge after compound addition;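 active = membrane potential signal moving either way by over 3 SD of the maximum-effect control, in both duplicate plates, meaning non-specific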
HEK293 MPD ctr-1 – counter-screen for TRPC6 inhibitors: effect in parental HEK293 cells; shares compounds with TRPC6 inh; parental HEK293 membrane potential dye fluorescence; membrane potential signal change, % at 10 µM; 920 compounds, 60% hits; AID 2780;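 active = membrane potential signal shifting up or down by more than 3 SD of buffer-only wells, on both duplicate plates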
HEK293 MPD ctr-2 – counter-screen for TRPC6 modulators: effect in parental HEK293 cells. 2,400 compounds, 51% hits. shares compounds with TRPC6 inh. membrane potential signal change, % at 10 µM. membrane potential dye fluorescence. AID 488924;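 active = membrane potential signal moves up or down beyond 5 SD from buffer-only wells, on both duplicate plates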
HEK293 MPD ctr 2-2 – second check of TRPC6 modulator effects in parental HEK293 cells; membrane potential dye fluorescence; after compound, maximal acetylcholine stimulation; inhibition, % at 10 µM; shares compounds with TRPC6 inh; 2,400 compounds, 14% hits;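 active = membrane potential signal drops by more than 5 SD from the mean control signal, in both duplicate plates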;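 also: plate controls were acetylcholine ECmax control wells for no effect and buffer only wells for full effect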
TRPC4/MOR mod – tests whether TRPC6 modulators also affect mouse TRPC4 | HEK293 TRPC4/mu-opioid, membrane potential fluorescence | shares compounds with TRPC6 inh | 2,400 compounds, 69% hits | percent change from control (negative = decrease, positive = increase), % at 10 µM;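 active = membrane potential signal moved up or down beyond 5 SD of buffer control wells, in both duplicate plates, actives on both sides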;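 also: plate controls were assay buffer wells for no effect and DAMGO maximal-effect wells for full effect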
TRPC4/MOR inh 2 – second selectivity test of TRPC6 modulators against mouse TRPC4; shares compounds with TRPC6 inh; HEK293 TRPC4/mu-opioid, membrane potential dye fluorescence; stimulated with maximal-effect DAMGO; inhibition, % at 10 µM; 2,400 compounds, 55% hits; AID 488928;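 active = drop in membrane potential signal beyond 5 SD of the control wells in both duplicate plates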;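 also: TRPC4 counter screen for TRPC6 hits run under conditions tuned for TRPC6 not TRPC4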
TRPC6 block conf – confirmation of mouse TRPC6 inhibitors; shares compounds with TRPC6 inh; HEK293-TRPC6, membrane potential dye, ACh-evoked depolarization; inhibition, % at 10 µM; 3,300 compounds, 43% hits;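 active = fluorescence ratio falls more than 5 SD below the full-stimulation control mean, in both duplicate runs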;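 also: integrated fluorescence ratio of peak minus minimum over baseline after agonist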
TRPC6 act conf – mouse TRPC6 activator confirmation; shares compounds with TRPC6 inh; 2,800 compounds, 11% hits; HEK293-TRPC6 membrane potential dye fluorescence, FDSS; activation, % at 10 µM;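 active = ratio signal rise beyond 5 SD above unstimulated control wells' mean, seen in both duplicate runs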;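 also: plate controls were buffer EC0 wells for no effect and acetylcholine ECmax response for full effect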
The depositor's hits bear a star; ! = not active in a repeat.

`CN(C)S(=O)(=O)N1CCN(c2ccc([N+](=O)[O-])c(N3CCCCC3)c2)CC1` gave TRPC4 agonist inactive, TRPC4 inh inactive, TRPC6 act inactive, TRPC6 inh inactive, Kir21 inh -0.89 and TRPC4 potent inactive.
For C#CCNC(=O)C1=C[C@@H](c2cn(C(C)=O)c3ccccc23)C[C@@H](OCc2ccc(CO)cc2)O1 the results were TRPC4 agonist inactive, TRPC4 inh inactive, TRPC6 act inactive, TRPC6 inh inactive, Kir21 inh -0.4 and TRPC4 potent inactive.
NC(=O)COC(=O)C1c2ccccc2Oc2ccccc21 was read as TRPC4 agonist inactive, TRPC4 inh inactive, TRPC6 act inactive, TRPC6 inh inactive, Kir21 inh 1.6 and TRPC4 potent inactive.
Screening CCCCN(C(=O)c1cccc(S(=O)(=O)N2CCCCC2)c1)C1CCS(=O)(=O)C1 (stereo not drawn) returned TRPC4 agonist inactive, TRPC4 inh inactive, TRPC6 act inactive, TRPC6 inh inactive, Kir21 inh -0.56 and TRPC4 potent inactive.
`CN(C)CCOc1ccc(C(C)(C)c2ccccc2)cc1` gave TRPC4 agonist inactive, TRPC4 inh inactive, TRPC6 act inactive, TRPC6 inh inactive, Kir21 inh 0.75 and TRPC4 potent inactive.
For N#Cc1c2c(c(NCCCN3CCOCC3)n3c1nc1ccccc13)CCC2 the results were TRPC4 agonist inactive, TRPC4 inh inactive, TRPC6 act inactive, TRPC6 inh -6*, Kir21 inh 0.43, TRPC4 potent inactive, HEK293 MPD ctr-2 -173%*, HEK293 MPD ctr 2-2 70%*, TRPC4/MOR mod -36%*, TRPC4/MOR inh 2 52%*, TRPC6 block conf 46%* and TRPC6 act conf inactive.
`COCCNC(=S)N(CCc1c(C)[nH]c2ccc(F)cc12)Cc1cccs1` gave TRPC4 agonist inactive, TRPC4 inh inactive, TRPC6 act inactive, TRPC6 inh inactive, Kir21 inh -1.6 and TRPC4 potent inactive.
For CCn1cc(C(=O)OCc2ccccc2)c(=O)c2ccc(C)nc21 the results were TRPC4 agonist inactive, TRPC4 inh inactive, TRPC6 act inactive, TRPC6 inh -6*, Kir21 inh 1.2, TRPC4 potent inactive, HEK293 MPD ctr-2 -308%*, HEK293 MPD ctr 2-2 inactive, TRPC4/MOR mod -50%*, TRPC4/MOR inh 2 48%*, TRPC6 block conf inactive and TRPC6 act conf inactive.
Screening NS(=O)(=O)c1ccc(NC(=S)NCc2ccc3c(c2)OCO3)cc1 returned TRPC4 agonist inactive, TRPC4 inh inactive, TRPC6 act inactive, TRPC6 inh -6.8*, Kir21 inh 0.31, TRPC4 potent inactive, HEK293 MPD ctr-2 inactive, HEK293 MPD ctr 2-2 inactive, TRPC4/MOR mod inactive, TRPC4/MOR inh 2 inactive, TRPC6 block conf inactive and TRPC6 act conf inactive.
CCCCN(C)C1=Nc2cccc3cccc1c23 was read as TRPC4 agonist inactive, TRPC4 inh inactive, TRPC6 act inactive, TRPC6 inh -7.5*, Kir21 inh 1.2, TRPC4 potent inactive, HEK293 MPD ctr-2 -194%*, HEK293 MPD ctr 2-2 inactive, TRPC4/MOR mod -42%*, TRPC4/MOR inh 2 69%*, TRPC6 block conf 56%* and TRPC6 act conf inactive.
`Cc1c(C(=O)N(CCO)Cc2ccccc2)oc2c(F)cccc12` gave TRPC4 agonist inactive, TRPC4 inh inactive, TRPC6 act inactive, TRPC6 inh inactive, Kir21 inh 1.7 and TRPC4 potent inactive.
CN1CCN(CC(=O)N2c3ccc(S(=O)(=O)NCCNC(=O)OC(C)(C)C)cc3C(=O)Nc3cccnc32)CC1 was read as TRPC4 agonist inactive, TRPC4 inh inactive, TRPC6 act inactive, TRPC6 inh inactive, Kir21 inh 1.6 and TRPC4 potent inactive.
Screening CCN1CCC[C@H]1CNC(=O)c1c(O)c(Cl)cc(Cl)c1OC returned TRPC4 agonist inactive, TRPC4 inh inactive, TRPC6 act inactive, TRPC6 inh -7.4*!, Kir21 inh 0.49, TRPC4 potent inactive, TRPC4 sel inh 2 inactive, TRPC4 spec inactive, HEK293 MPD ctr 2-1 inactive, HEK293 MPD ctr-1 inactive, TRPC6 block conf inactive and TRPC6 act conf inactive.
`COc1ccccc1CNC(=O)CC(C)C` gave TRPC4 agonist inactive, TRPC4 inh inactive, TRPC6 act inactive, TRPC6 inh inactive, Kir21 inh -0.08 and TRPC4 potent inactive.
`COc1ccc(S(=O)(=O)CCC(=O)NC2CCCCC2)cc1` gave TRPC4 agonist inactive, TRPC4 inh inactive, TRPC6 act inactive, TRPC6 inh -8.1*, Kir21 inh -3.8, TRPC4 potent inactive, TRPC4 sel inh 2 inactive, TRPC4 spec inactive, HEK293 MPD ctr 2-1 inactive, HEK293 MPD ctr-1 inactive, TRPC6 block conf inactive and TRPC6 act conf inactive.
